The entries come from a sample that favours hits as a whole.
Fibroblast inh – antiproliferative effect on LL 47 fibroblasts – human, LL 47 cells, CellTiter-Glo luminescence, primary screen. LL 47 human lung fibroblast viability, ATP luminescence; hits give low values. viability, % at 10 µM. 85,000 compounds, 1.1% hits;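 active = viability at or below 50% in the single dose screen; inactive = viability above 50%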;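 note: compound exposure lasted 72 h before the ATP readout; 100% = median luminescence of untreated cell-only wells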
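Material: human lung fibroblast line LL 47, low passage; Evaluation: viability percentage against median untreated-cell control; Buffer or medium: 15% FBS in IMEM; Incubation: 72 h compound exposure at 37 °C after overnight plating; Dosing: 0.1% DMSO in all compound wells; Measured by: CellTiter-Glo luminescence.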
HUVEC inhibit – inhibitors of HUVEC proliferation, primary screen, cell-based, 384-well; CellTiter-Glo luminescence, 72 h; hits give low values; viability, % at 10 µM (by protocol); 86,000 compounds, 1.1% hits; AID 648, 2007;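 active = viability at or below 30%; inactive = viability above 30%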;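 note: 100% = median luminescence of DMSO-only cell control wells on each plate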
HCT116 bCat-KO – primary screen for growth suppressors in beta-catenin knockout HCT116 cells (colon tumor, human); viability, % at 10 µM; HCT116 beta-catenin knockout viability, CellTiter-Glo, 60 h; hits give low values; 140,000 compounds, 1.5% hits;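 active = viability at or under a set limit, the compound median less 4 SD, cut at about 6% in these data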;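 note: 0% = Hyamine 1622 control at 20 µM and 100% = untreated cell control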
PTEN del growth – growth suppression of PTEN-null HCT116, primary screen, cell-based, CellTiter-Glo. viability, % at 10 µM. HCT116 PTEN-null viability, 60 h; hits give low values. 140,000 compounds, 1.2% hits;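 active = viability at or below a set limit, 4 SD under the median of all tested compounds, cut at about 3.7% in these data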;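 note: PTEN knockout HCT116 line with beta catenin targeted HCT116 as companion control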
H69AR inhibit – proliferation blockers of H69AR lung cancer cells, primary screen, cell-based, human, 86K library; H69AR lung tumor viability, ATP luminescence, 72 h; hits give low values; viability, % at 10 µM; 85,000 compounds, 6% hits;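 active = viability at or below 40%; inactive = viability above 40%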;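 note: multidrug resistant small cell line overexpressing MRP-1 efflux transporter; 100% = mean luminescence of untreated control wells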
* = called active by the depositor; · = not tested or not shown.

SMILES | Fibroblast inh | HUVEC inhibit | HCT116 bCat-KO | PTEN del growth | H69AR inhibit
O=C(CNCCC1=CCCCC1)Nc1ccc(N2CCCCCC2)cc1 | 23.5* | 2.0* | 35.8 | 24.3 | 0.2*
CC1CCCC/C1=N\NS(=O)(=O)c1ccc(Br)cc1 (stereo unspecified) | 98.2 | 100.7 | 110.4 | 112.3 | 97.1
COc1ccc(OC)c(C(=O)/C=C/c2ccccc2C(F)(F)F)c1 | · | · | 4.2* | 4.8 | ·
N=C1SC(c2ccccc2)C(=O)N1c1ncc(Cc2ccccc2Cl)s1 (stereo unspecified) | · | · | 22.9 | 17.3 | ·
O=S(=O)(c1cc(-c2nnc(-c3ccc(Br)cc3)o2)ccc1Br)N1CCCCCC1 | 94.3 | 77.0 | 42.3 | 54.6 | 28.7*
COC(=O)c1cccc(NC(=O)/C=C/c2cccc([N+](=O)[O-])c2)c1 | · | · | 101.0 | 107.6 | ·
COC(=O)c1ccc2c(=O)n(CC3CCCO3)c(SCC(=O)Nc3ccccc3OC)nc2c1 (stereo unspecified) | 112.9 | 85.8 | 77.3 | 66.3 | 83.3
O=C(Cn1cnc2ccccc21)N/N=C/C(Br)=C/c1ccccc1 | · | · | 47.4 | 47.9 | ·
CCOC(=O)C(=NCCOC)NNc1cc(Cl)ccc1Cl | · | · | 83.8 | 87.1 | ·
CCCCNC(=S)N(C)/N=C/c1ccc(OCc2ccc(C(=O)OC)cc2)c(OC)c1 | · | · | 79.8 | 82.4 | ·
CC[n+]1c(/C=C/C=C/N(C(C)=O)c2ccccc2)sc2cc(OC)ccc21 | · | · | 6.0* | 4.4 | ·
COC(=O)c1ccc2c(c1O)C(=O)c1ccccc1C2=O | · | · | 4.5* | 2.8* | ·
Cc1ccc(NC(=O)c2cc(N3C(=O)C=CC3=O)ccc2Cl)cc1C | · | · | 102.8 | 104.1 | ·
O=C(c1cc2n(n1)C(C(F)(F)F)CC(c1ccco1)N2)N1CCN(c2ccccn2)CC1 (stereo unspecified) | 105.6 | 97.6 | 98.4 | 100.8 | 95.8
COC(=O)CCC(=O)Nc1sc(C)c(C)c1C(N)=O | 98.4 | 84.6 | 100.4 | 100.6 | 18.9*
CC(C)Oc1cccc(-c2nnc(SCC(=O)Nc3ccc4c(c3)OCCO4)n2N)c1 | 101.8 | 89.0 | 88.2 | 87.9 | 86.7
Cc1cccc(-c2nc(CN3CCCC(C(=O)NC4CCCCC4)C3)c(C)o2)c1 (stereo unspecified) | 108.5 | 60.4 | 72.5 | 77.7 | 38.6*
CC(C)(C)c1nn(-c2ccccc2)c2[nH]c(=O)c(CNc3ccc4c(c3)OCCO4)cc12 | 92.0 | 52.7 | 78.9 | 66.9 | 101.1
c1cc2c(cc1C1CCCCC1)c1c3n2CCCNC3CCC1 (stereo unspecified) | 2.6* | 2.7* | 0.5* | 0.7* | 1.3*
O=C1S/C(=C\c2ccc(N3CCOCC3)o2)C(=O)N1Cc1ccc(F)cc1 | · | · | 80.5 | 83.3 | ·
CCc1cc(-c2n[nH]c(C)c2Oc2ccc(C(C)C)cc2)c(O)cc1O | 74.0 | 2.5* | 53.9 | 61.1 | 1.1*
CC1CCCN(S(=O)(=O)c2ccc(S(=O)(=O)N3CCC4(CC3)OCCO4)cc2)C1 (stereo unspecified) | · | · | 90.9 | 83.8 | ·
CCOC(=O)c1cc2c(n(-c3ccccc3)c1=O)CC(C)(C)CC2=O | 89.0 | 87.0 | 105.4 | 88.3 | 35.7*
Cc1nc2ccccc2n1CCc1nc2c3ccccc3nc(SCC#N)n2n1 | 77.5 | 28.4* | 81.9 | 76.1 | 22.5*
COC(=O)C1CCN(c2ccc(C(N)=O)cc2[N+](=O)[O-])CC1 | · | · | 89.8 | 95.4 | ·
SMILES | Fibroblast inh | HUVEC inhibit | HCT116 bCat-KO | PTEN del growth | H69AR inhibit
COC(=O)c1cc(OC)c(OC)cc1NC(=O)c1ccc(C)cc1 | 94.0 | 68.3 | 72.6 | 71.0 | 16.2*
CCOc1ccc(S(=O)(=O)Nc2cccc(OC)c2)cc1 | 94.8 | 87.6 | 73.8 | 70.7 | 37.7*
O=C(CNC1CCCCCC1)Nc1ccc(N2CCCC2)cc1 | · | · | 66.2 | 63.1 | ·
CCCCCSc1nc2c(cnn2-c2ccccc2)c(=O)[nH]1 | 95.6 | 81.1 | 63.2 | 74.1 | 26.5*
COc1ccccc1NC(=O)CN1CCN(CC(=O)Nc2ccc3c(c2)OCO3)CC1 | 102.7 | 94.1 | 87.3 | 81.1 | 9.8*
CN1Cc2cc(C(=O)c3ccccc3O)cnc2NC1=O | 84.1 | 90.2 | 98.7 | 94.1 | 24.7*
CN1CC(=O)NC1=NC(=O)c1ccc(Cl)c(S(=O)(=O)N2CCCCCC2)c1 | 83.8 | 88.9 | 76.2 | 63.7 | 11.5*
COc1cc2nc(C3CC3)n(NC(=O)c3ccc(Cl)cc3)c(=O)c2cc1OC | 91.0 | 68.2 | 54.6 | 59.4 | 24.4*
O=C(NNC(=S)Nc1ccc(OC(F)F)cc1)c1cc2c(s1)CCCC2 | · | · | 86.6 | 96.0 | ·
CC(C)OCCCNCC(O)c1ccccc1 (stereo unspecified) | · | · | 92.1 | 87.1 | ·
O=C(N/N=C/c1coc2ccccc2c1=O)c1cn(-c2ccccc2)nc1-c1ccc(F)cc1 | · | · | 83.9 | 75.3 | ·
NCCNc1ccc([N+](=O)[O-])c(NC2CC2)c1 | · | · | 82.8 | 93.0 | ·
COc1ccc(C(=O)NC2(C(F)(F)F)NC(=O)N(CCCc3ccccc3)C2=O)cc1OC (stereo unspecified) | · | · | 90.8 | 89.9 | ·
CN1CCN(C(=O)c2ccc(COc3ccc(Cl)cc3Cl)cc2)CC1 | 86.2 | 12.9* | 77.8 | 77.4 | 75.0
Cc1ccc2[nH]c3c(N4CCN(Cc5ccc6c(c5)OCO6)CC4)ncnc3c2c1 | 92.5 | 40.8 | 11.3 | 11.3 | 53.9
CC(C)(/C=N/NC(=O)CSCc1ccccc1Cl)CCC#N | · | · | 82.2 | 89.9 | ·
COc1ccc(OC)c(Nc2nc3nonc3nc2N2CCCC(C)C2)c1 (stereo unspecified) | · | · | 96.4 | 95.0 | ·
CC1(C)Cc2c(C#N)c(N3CCN(C(=O)c4ccco4)CC3)nc(-c3ccco3)c2CS1 | · | · | 84.6 | 74.1 | ·
COc1cc2nc(C3CC3)n(NC(=O)c3ccc(F)cc3)c(=O)c2cc1OC | 94.2 | 110.5 | 92.6 | 105.9 | 78.6
CCOc1ccccc1C(=O)Nc1ccc(-c2nnc(-c3ccc(C)cc3)o2)cc1 | 100.6 | 101.7 | · | · | 99.1
CCN(CC)CCCNC(=O)c1cc2c(-c3ccc(Cl)cc3)nn(C)c2s1 | 19.3* | 2.4* | 0.8* | 1.6* | 1.8*
Cc1nc2ccccc2n1CCc1nc2c3ccccc3nc(SCC(=O)NCc3ccco3)n2n1 | 10.3* | 79.4 | 89.8 | 79.2 | 20.7*
Oc1[nH]c2ccccc2c1N=Nc1ccc(F)cc1 | · | · | 80.5 | 79.3 | ·
COc1cc(C)c(CNc2cccc(C)c2)cc1C | 100.9 | 104.4 | 102.4 | 89.3 | 113.1
CCCOc1ccc(/C=C/C(=O)NCc2ccccc2)cc1 | · | · | 98.9 | 104.6 | ·
SMILES | Fibroblast inh | HUVEC inhibit | HCT116 bCat-KO | PTEN del growth | H69AR inhibit
COc1ccc(NC(=O)/C(Cl)=C(/Cl)S(=O)Cc2ccccc2)cn1 (stereo unspecified) | 1.2* | 2.2* | 1.5* | 1.5* | 1.7*
Cn1c(C(=O)NCCN2CCOCC2)cc2c(=O)n(C)c3ccccc3c21 | 96.7 | 89.1 | 90.5 | 91.4 | 88.0
Cc1nn(-c2ccccc2)c2nc3c(cc12)C(=O)CCC3 | · | · | 79.1 | 77.7 | ·
COC(=O)c1cc(=O)nc2sccn12 | 104.0 | 96.6 | 100.9 | 102.2 | 83.9
O=C(O)CCCCCN1C(=O)/C(=C\c2ccncc2)SC1=S | · | · | 32.3 | 34.8 | ·
CCCn1c(Nc2nc3ccccc3n2C)nc2ccccc21 | 102.4 | 3.0* | 2.2* | 2.0* | 3.1*

From PubChem
